The values below come from paper PMC6542277 (Journal of medicinal chemistry, 2018).

Where a SMILES comes first, the peptide text is derived from it. Bridges are numbered along the chain shown (N, C = ends). Roman numbers before positions name the chains, in order. [ ]: non-standard residue; d: D form. The star is where a group is joined. X1 = CN1C(=CC=CC=CC2=[N+](CCCCCC(=O)*)c3ccc4ccccc4c3C2(C)C)C(C)(C)c2c1ccc1ccccc21; AEEEA = NCCOCCOCCOCC(=O)O

Data set [1] in a line: In vivo whole-body NIR fluorescence imaging. Conditions: mouse, in vivo, iv, 300 uM, 150 uL.
Data set [2] concerns OE33 cells. Kind of data set: Apparent dissociation constant by flow cytometry. Type of data set: binding, human. Conditions: from kd on OE33 cells. The gist of the method:
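Labelled heterodimer serially diluted in PBS (0, 10, 25, 50, 100, 200 nM) and incubated with OE33 cells at 4°C for 1 h, then washed in cold PBS. Mean fluorescence was read by flow cytometry. kd = 1/ka came from a least-squares fit to I = (I0 + Imax·ka[X])/(I0 + ka[X]), where I0 is the no-peptide intensity and Imax the saturation intensity.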

In data set [3] the test system is Barrett's neoplasia (HGD and EAC). The data set is described as follows: Binding to human esophageal specimens ex vivo, confocal microscopy. Conditions: for AUC of ROC curve: human FFPE esophageal specimens ex vivo, HGD and EAC versus SQ and BE. The gist of the method: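 Archived FFPE human esophagus cut at 10 μm, deparaffinized, rehydrated, then given two-step acidic plus protease antigen retrieval. Sections were blocked with protein serum for 10 min, stained with 0.5 μM heterodimer for 10 min in the dark at RT, then anti-EGFR and anti-ErbB2 antibodies with secondaries. Mean intensity came from three 20×20 μm2 epithelial boxes, avoiding saturated regions. SQ/BE/HGD/EAC groups (n = 31, 8, 23, 12) compared by unpaired t test and one-way ANOVA.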

Another data set addresses EGFR (Homo sapiens, UniProt P00533). The data set is described as follows: siRNA knockdown of EGFR, confocal binding. Type of data set: cell-based. Conditions: confocal microscopy; mean of 5 cells from 3 images; P=3.6×10^−4.
Data set [4] in a line: Enzymatic stability in mouse serum. Conditions: 30 μM in mouse serum, 37°C, at 2 hour; HPLC of supernatant after centrifugation. Type of data set: in vitro ADME. The gist of the method:
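Samples taken at 0.5, 1.0, 1.5 and 2 h of serum incubation at 37°C were centrifuged at 14,000 rpm. 20 μL of supernatant was analysed by HPLC.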

Data set [5] can be described thus: Acute toxicity on histology. Conditions: nude mice after systemic injection of 300 μM, 150 μL PBS. Type of data set: in vivo, mouse.
In data set [6] the test system is EGFR/ErbB2 signaling (p-EGFR, p-ErbB2, p-AKT, p-ERK) in SKBr3 cells. Kind of data set: Effect on cell signaling, Western blot. Type of data set: cell-based, human.
In another data set the test system is SKBr3 cells. The data set is described as follows: Internalization, confocal images over time. Type of data set: cell-based, human.
Data set [7] relates to OE33 xenograft tumors. Kind of data set: Biodistribution, ex vivo organ fluorescence. Also noted: species or system mouse. Conditions: nude mice, 300 μM in 150 μL PBS, 2 hours.
Data set [8] has as its system OE33 human esophageal adenocarcinoma cells. Kind of data set: Confocal microscopy binding validation. Type of data set: cell-based. The gist of the method:
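OE33 cells, kept in RPMI 1640 with 10% FBS and penicillin/streptomycin at 37°C, 5% CO2, grown to ~70% confluence on coverslips. Cells were blocked with 2% BSA/PBS for 30 min, given Cy5.5-labelled peptides, washed 3×, fixed in ice-cold 4% PFA for 10 min and mounted with DAPI. Confocal intensities were quantified from 3 independent images.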

The nature of another data set: Hydrophilicity. Type of data set: physicochemical. Conditions: triethyleneglycol linker (E3); method not given.
Data set [9] has as its system OE33 xenograft tumors. Kind of data set: In vivo whole-body NIR fluorescence imaging. Conditions: nude mice, OE33 xenograft, 300 μM in 150 μL PBS via tail vein, NIR fluorescence.
A short description of data set [10]: Stability in PBS containing 0.1% BSA. Type of data set: physicochemical. Conditions: 0.01 mol/L PBS, pH 7.4, 37°C, HPLC at 0.5, 2, 6 and 12 hours.
Data set [11] relates to OE33 cells. The data set is described as follows: Apparent association time constant by flow cytometry. Conditions: 1 μM peptide, 4°C. Type of data set: binding, human. The gist of the method: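 OE33 cells grown to ~80% confluence, detached with PBS-based dissociation buffer, then held with 1 μM labelled heterodimer at 4°C for periods of 0–60 min. Cells were centrifuged, washed in cold PBS and fixed in 4% PFA before flow cytometry. Median fluorescence was ratioed to peptide-free cells, and k was fitted to y(t) = Imax[1−exp(−kt)].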

For another data set, the target named is ErbB2 (Homo sapiens, UniProt P04626). The data set is described as follows: siRNA knockdown of ErbB2, confocal binding. Type of data set: cell-based. Conditions: confocal microscopy; mean of 5 cells from 3 images; P=7.8×10^−3.
ErbB2, sequence (P04626 23-1255): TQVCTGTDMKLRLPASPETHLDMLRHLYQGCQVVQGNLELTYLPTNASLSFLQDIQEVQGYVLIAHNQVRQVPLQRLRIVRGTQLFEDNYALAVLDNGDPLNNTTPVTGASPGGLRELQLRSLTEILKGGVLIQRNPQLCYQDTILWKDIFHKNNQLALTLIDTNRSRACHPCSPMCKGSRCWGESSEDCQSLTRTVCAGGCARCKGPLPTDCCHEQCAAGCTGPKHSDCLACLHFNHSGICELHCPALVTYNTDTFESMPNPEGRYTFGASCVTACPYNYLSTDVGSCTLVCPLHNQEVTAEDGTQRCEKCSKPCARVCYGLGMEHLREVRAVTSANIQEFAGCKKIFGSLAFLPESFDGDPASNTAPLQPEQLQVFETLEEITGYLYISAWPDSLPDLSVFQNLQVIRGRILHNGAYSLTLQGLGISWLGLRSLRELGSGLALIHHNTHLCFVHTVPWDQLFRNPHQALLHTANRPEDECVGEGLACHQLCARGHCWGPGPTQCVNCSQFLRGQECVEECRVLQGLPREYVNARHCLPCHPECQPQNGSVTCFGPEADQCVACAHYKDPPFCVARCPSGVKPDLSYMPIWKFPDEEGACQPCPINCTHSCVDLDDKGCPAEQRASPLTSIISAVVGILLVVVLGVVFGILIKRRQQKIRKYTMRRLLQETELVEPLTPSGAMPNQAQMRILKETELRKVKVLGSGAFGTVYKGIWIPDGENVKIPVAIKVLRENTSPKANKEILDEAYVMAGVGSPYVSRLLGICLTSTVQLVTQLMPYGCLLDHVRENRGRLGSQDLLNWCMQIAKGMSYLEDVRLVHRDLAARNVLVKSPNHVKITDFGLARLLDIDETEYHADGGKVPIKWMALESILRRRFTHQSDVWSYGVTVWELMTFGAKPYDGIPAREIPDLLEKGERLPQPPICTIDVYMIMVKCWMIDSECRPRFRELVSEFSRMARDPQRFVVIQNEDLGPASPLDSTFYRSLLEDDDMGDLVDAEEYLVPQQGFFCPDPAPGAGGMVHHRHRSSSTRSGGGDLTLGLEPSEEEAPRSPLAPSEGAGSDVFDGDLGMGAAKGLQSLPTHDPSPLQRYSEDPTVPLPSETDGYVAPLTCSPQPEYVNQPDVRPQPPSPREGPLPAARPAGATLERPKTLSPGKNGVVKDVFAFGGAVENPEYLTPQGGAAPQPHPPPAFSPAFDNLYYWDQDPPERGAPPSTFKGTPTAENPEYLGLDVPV
Where [12] appears, read: human esophageal specimens ex vivo, confocal microscopy, 0.5 μM, 10 min, RT.

EGFR, sequence (P00533 25-1210): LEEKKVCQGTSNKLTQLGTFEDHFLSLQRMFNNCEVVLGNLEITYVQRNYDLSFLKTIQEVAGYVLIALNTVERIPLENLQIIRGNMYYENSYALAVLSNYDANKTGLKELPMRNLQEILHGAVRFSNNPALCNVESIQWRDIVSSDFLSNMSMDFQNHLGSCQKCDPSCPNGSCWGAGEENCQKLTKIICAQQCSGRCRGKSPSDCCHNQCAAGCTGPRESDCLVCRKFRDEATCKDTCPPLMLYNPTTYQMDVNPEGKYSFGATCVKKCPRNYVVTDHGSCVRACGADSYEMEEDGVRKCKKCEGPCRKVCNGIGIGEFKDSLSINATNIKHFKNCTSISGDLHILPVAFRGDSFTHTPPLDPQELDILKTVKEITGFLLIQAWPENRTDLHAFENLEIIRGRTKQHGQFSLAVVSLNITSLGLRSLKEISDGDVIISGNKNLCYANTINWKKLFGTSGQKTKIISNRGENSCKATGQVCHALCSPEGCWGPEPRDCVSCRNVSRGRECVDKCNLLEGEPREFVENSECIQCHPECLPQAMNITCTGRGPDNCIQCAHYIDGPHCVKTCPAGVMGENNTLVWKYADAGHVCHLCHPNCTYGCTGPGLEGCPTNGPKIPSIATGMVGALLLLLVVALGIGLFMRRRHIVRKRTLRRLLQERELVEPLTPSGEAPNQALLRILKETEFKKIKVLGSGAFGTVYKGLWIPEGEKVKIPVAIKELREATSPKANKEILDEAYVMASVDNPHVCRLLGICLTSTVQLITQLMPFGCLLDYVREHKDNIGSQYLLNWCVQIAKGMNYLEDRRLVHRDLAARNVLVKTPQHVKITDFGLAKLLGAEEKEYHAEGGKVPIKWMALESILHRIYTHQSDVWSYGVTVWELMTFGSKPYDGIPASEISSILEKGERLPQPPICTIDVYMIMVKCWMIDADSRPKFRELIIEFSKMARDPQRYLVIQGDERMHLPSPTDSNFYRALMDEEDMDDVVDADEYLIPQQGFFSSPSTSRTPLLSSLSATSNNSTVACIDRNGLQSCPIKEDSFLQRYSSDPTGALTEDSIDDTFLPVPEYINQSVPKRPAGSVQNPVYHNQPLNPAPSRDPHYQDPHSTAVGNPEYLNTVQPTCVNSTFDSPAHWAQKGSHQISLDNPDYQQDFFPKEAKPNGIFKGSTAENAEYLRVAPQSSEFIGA

As to `C[C@H](NC(=O)CNC(=O)CNC(=O)CN)C(=O)NCC(=O)NCC(=O)NCC(=O)NCCCC[C@H](NC(=O)CNC(=O)CNC(=O)CNC(=O)[C@H](C)NC(=O)CNC(=O)CNC(=O)CN)C(=O)N[C@@H](CCCCNC(=O)CCCCC[N+]1=C(C=CC=CC=C2N(C)c3ccc4ccccc4c3C2(C)C)C(C)(C)c2c1ccc1ccccc21)C(N)=O` [(GGGAGGG)2KK-Cy5.5, reference compound] (I: H-GGGAGGGKK(X1)-NH2 / II: H-GGGAGGG; amide I:8-II:C), the tissue to tissue ratio at 2 h in data set [1] was 1.43 ± 0.28.
`CN1C(=CC=CC=CC2=[N+](CCCCCC(=O)NCCCC[C@H](NC(=O)[C@H](CCCCNC(=O)COCCOCCOCCNC(=O)[C@H](Cc3ccccc3)NC(=O)[C@H](CCCNC(=N)N)NC(=O)[C@@H]3CCCN3C(=O)[C@H](CC(N)=O)NC(=O)[C@@H]3CCCN3C(=O)[C@H](CO)NC(=O)[C@@H](N)CCCCN)NC(=O)COCCOCCOCCNC(=O)[C@H](CCC(=O)O)NC(=O)[C@H](CCCNC(=N)N)NC(=O)[C@@H]3CCCN3C(=O)[C@H](CCCCN)NC(=O)[C@H](Cc3c[nH]cn3)NC(=O)[C@H](CCCNC(=N)N)NC(=O)[C@@H](N)CCC(N)=O)C(N)=O)c3ccc4ccccc4c3C2(C)C)C(C)(C)c2c1ccc1ccccc21` [QRH*-KSP*-E3-Cy5.5] (I: H-QRHKPRE[AEEEA]KK(X1)-NH2 / II: H-KSPNPRF[AEEEA]; amide I:9-II:C; N-terminus and C-terminus assumed): the “affinity compared with either monomer alone” value with OE33 cells [2] is on record as 2 fold. In [3], the “AUC of ROC curve” value is on record as 0.95. Further, in data set [3] (setting [12]), the “fluorescence intensity with SQ and BE” value is listed as “minimal fluorescence intensity”; the “fluorescence signal with HGD and EAC” value is recorded as “increased signal”. The “fluorescence intensity, siCL (control) versus siEGFR (knockdown) SKBr3 cells” value at EGFR is “significantly greater intensity”. Further, the “area of new formed peak (may arise from degradation)” value in data set [4] is reported as “about 20%”. Further, the “acute toxicity on histology (H&E)” value in data set [5] is reported as “no evidence of acute toxicity”. In addition, in [6] (heterodimer at 1, 5 and 20 μM), the “downstream change in AKT (p-AKT) and ERK (p-ERK)” value is recorded as “no downstream change”; the “phosphorylation of EGFR (p-EGFR) or ErbB2 (p-ErbB2)” value is “no change”. Also, in the data set with SKBr3 cells, the “time at which internalization begins” value was determined as 8 min and the “time at which internalization reaches near completion” value is recorded as 40 min. Also, in the data set on OE33 xenograft tumors [7] (supports renal clearance), the uptake in kidney result was “High uptake”. The “uptake in tumor relative to muscle” value in the data set with OE33 xenograft tumors [7] (OE33 xenograft, n = 6) is 3 fold. Moreover, the “binding to surface of OE33 cells” value in data set [8] (1 μM, 30 min, 4°C) was “strong binding”. In addition, the “fluorescence intensity compared with either monomer alone” value in [8] (binding to OE33 cells) came to 3 fold. For the same compound, the hydrophilicity entry in “Hydrophilicity” is “good hydrophilicity”. The “time at which signal returns to baseline (systemic clearance)” value in the data set on OE33 xenograft tumors [9] is ~ 24 hours. In addition, the tissue to tissue ratio at 2 h in data set [1] worked out at 2.39 ± 0.52. For the same compound, in [10], the “degradation in PBS containing 0.1% BSA” value is listed as “No noticeable degradation”. In the data set on OE33 cells [11], the “association time (printed in brackets after k)” value came out at 4.5 min. In addition, the “fluorescence intensity, siCL (control) versus siErbB2 (knockdown) SKBr3 cells” value at ErbB2 is “significantly greater intensity”.
`CS(=O)(=O)CCNCc1ccc(-c2ccc3ncnc(Nc4ccc(OCc5cccc(F)c5)c(Cl)c4)c3c2)o1` [lapatinib, reference compound]: the “expression of p-ErbB2, p-AKT and p-ERK” value in [6] (lapatinib 100 nM) is recorded as “reduced expression”.
In the case of “EGF: endogenous ligand for EGFR, positive control”, the “phosphorylation of AKT (p-AKT) and ERK (p-ERK), positive control” value in data set [6] (EGF 100 ng/mL) is “strong phosphorylation activity”.
Consider KSPNPRF [KSP*-Cy5.5], for which, in [3], the “AUC of ROC curve” value came to 0.91.
Same read-out and setting: then QRHKPRE [QRH*-Cy5.5], with 0.79.
